# Data reported in the EternaBench riboswitch data.
# Test system: MS2 coat protein
# Test: apparent Kd, MS2 coat protein; higher = weaker binding; RNA-MaP array; FMN 200 µM where present
# Method in brief: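 Designs were transcribed by stalled E. coli RNA polymerase on Illumina sequencing-chip clusters. They were titrated with SNAP-549-labelled MS2 coat protein from 0.7 or 1.5 nM, doubling to 3 µM, in 100 mM Tris-HCl pH 7.5, 80 mM KCl, 4 mM MgCl2, BSA, DTT, yeast tRNA and Tween-20, without and then with constant ligand. The apparent Kd is the median of filtered per-cluster fits after normalisation of green signal to red-channel RNA signal and control-cluster median Fmax.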
# [1] = designed as: ON switch for flavin mononucleotide, no ligand
# [2] = ligand present: flavin mononucleotide, designed as: ON switch for flavin mononucleotide
# [3] = designed as: OFF switch for flavin mononucleotide, no ligand
# [4] = ligand present: flavin mononucleotide, designed as: OFF switch for flavin mononucleotide
Sequence,apparent Kd [1],apparent Kd [2],apparent Kd [3],apparent Kd [4]
UUUAUUUUUACAGGAUAUCAUCUAUAUAACUCAUGCACAUGUUUACAUGAGGAUCACCCAUGUUUUGAGAAGGGUAAUGAAACA,440 nM,228 nM,–,–
AUAUCUCUAUAAGUUCCAAUACGAACAUGAGGAUCACCCAUGUAGGAUAUGCUAGAAGUAGAGUUGCAGAAGGACAAGUACCUU,–,–,7.48 nM,6.75 nM
AUGCUUUUUGUAGGAUAUACAUUUUGUACGUAUGUAGAAGGACAUGAGGAUCACCCAUGUAAAUUAUUAUUAAAUAUCAUACUU,–,–,45.8 nM,31.8 nM
AUGGACGAAGGAUAUGCAUGGAGACCGGGCAGUUCAGCGCUACAUGAGGAUCACCCAUGUAGAAGGUCGCUCCC,–,–,16 nM,24.6 nM
ACAAUAGUAUCUCAUGUAUUACAUGAGGAUCACCCAUGUAACUAGGAUAUGUAUUAGAAUUUACAACAGAAGGAGUUAUUAUGU,–,–,9.03 nM,17.7 nM
UUUUAACAUGAGGAUCACCCAUGUGAGGAUAUCGAAUUUUUUAUUAAUAUUAAUAAAACGAGAAGGCACAUUUU,–,–,63.1 nM,70.2 nM
AAAAAGUCAGGAUAUACGAAAAAAAAAAAAAAAAAAAAAAAGUAGAAGGGACAUGAGGAUCACCCAUGUGAAAA,–,–,74.7 nM,39.3 nM
UGUGUCUGUAGAGGAUAUCCGGGCGUUCGGCUAGGAGAAGGCUGCAACACAUGAGGAUCACCCAUGUAGGUUGUGUCUCCCUAC,–,–,9.9 nM,29.7 nM
CCCAGUUAUCUAGGAUAUUGUACAUGAGGAUCACCCAUGUAAUAAAUGAGGAUUUCGGGUGUCUACAAGAAGGAGAGGAUAGGC,–,–,28.6 nM,26.1 nM
AAUUAGUAAGAAUCACAUGAGGAUCACCCAUGUUUACGGAUGCAGGAUAUGUGGGAUAUUACUUAACAGAAGGGCAAUAACUUU,104 nM,44.2 nM,–,–
GAUCAACAUGAGGAUCACCCAUGUGAGGAUAUGAUACUAUGUACUUCGGUACAUAGUAUCAGAAGGCACUAGGA,–,–,65.6 nM,192 nM
UUGUUAUAUGUAGGAUAUGCAUAUUAUUAUUAUGCAGAAGGACAUGAGGAUCACCCAUGUGUAUUAUUAUUAUAUAUUAUAUAU,–,–,23.2 nM,33.2 nM
AGUCGGAGCAGAGGAUAUUACAUGAGGAUCACCCAUGUAUUAAAUGGAAGCUGGAAACAGCAAUGUAAGAAGGCUGCUCCGACA,–,–,62.4 nM,284 nM
UGUCGGAGCAGAGGAUAUUACAUGAGGAUCACCCAUGUAUGAACCAAUAUCUGGAAACAGCAAUGUAAGAAGGCUGCUCCGACA,–,–,7.16 nM,47.3 nM
GGUGCACAUGAGAAGGCGAUCAUGAAACAUGAUCGAGGAUAUCAUGUAAACAUGAGGAUCACCCAUGUAUGGGAAAAGUGCACC,114 nM,10.9 nM,–,–
GUAGCAUACCAAGGAUAUUCAGGGCUUGGAUAGACAUGAGGAUCACCCAUGUGGCGAAAGUCUAGGGAGAAGGUGGAAUGCUAC,16.8 nM,15.1 nM,–,–
ACAUGCGGAUGAGGAUAUUCAUUUAUGAGGAUAGAAGAAGGCAUACAUGAGGAUCACCCAUGUAUACGCAUGAGGAUCCCUUAC,–,–,39.1 nM,41 nM
GCCAUCGCAUGAGGAUAUGCUCCCGUUUCGGGAGCAGAAGGCAUGUCACAAGACAUGAGGAUCACCCAUGUAGUUAUGAUGGCA,221 nM,8.6 nM,–,–
UAUAUAAUUAAGAGCUGGAAAACAACAUGAGGAUCACCCAUGUAGGAUAUCAGCACGAUAAGUGCUGAGAAGGACUACCAGCUC,–,–,14 nM,16.8 nM
ACAUACAUUCGAGGAUAUCGGUGAUUAAUAAUACGAGAAGGCGAUUUAAGGCAUAAAGCCUUAGACAUGAGGAUCACCCAUGUA,97.9 nM,43.8 nM,–,–
UGGUACUAGGGAGGAUAUGGGAAGAUACAUGAGGAUCACCCAUGUUUAAGAAUGCCGAGAGGCAACUAGAAGGCCCUAGAACCU,406 nM,19.7 nM,–,–
GCAGGCUUCGAGAAGGACAUGAGGAUCACCCAUGUGCGUGUGAAGCAGCCGUGAGGCUGCAUCAUGUAGGAUAUCGGAGUCUGA,–,–,74.5 nM,500 nM
AAUUUAAUACAUGAGGAUCACCCAUGUAAAUUAAUUAAGAUCUAGGAUAUCAGCUCGUUUAGAGCUGAGAAGGAGAUCACAUGU,16.6 nM,14.1 nM,–,–
